For assay [1], the system named is Canis familiaris. Nature of the assay: Inotropic change in blood pressure (systolic/diastolic mmHg) in anesthetized dog; -4/-9. Type of assay: functional, organism-based. The following applies: Canis lupus familiaris; Artery. The procedure, abridged: (§1)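 Adult mongrel dogs of either sex, induced with sodium methohexital and maintained on methoxyflurane, breathing spontaneously at 37 ± 1 °C. The right atrium was electrically paced, and the pacer was switched off periodically to obtain spontaneous rate. Dose was 3.1 mg/kg iv via the femoral vein. Catheter-tip transducers recorded aortic and LV pressure; LV dP/dt max indexed contractility. BP and rate were taken at the time of maximal % change in dP/dt max. 1–4 dogs were used per compound.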

Assay [2] concerns Canis familiaris. Nature of the assay: Change in heart rate (beats/min) in anesthetized dog. Type of assay: functional, Canis lupus familiaris. The procedure, abridged: as §1
Assay [3] concerns Canis familiaris. Nature of the assay: Evaluated for dP/dt max in anesthetized dogs. In kind it is functional, Canis lupus familiaris. The procedure, abridged: as §1
The nature of assay [4]: Inhibition of cAMP phosphodiesterase preparation from rabbit lung at a substrate concentration of 0.14 uM.
The target in assay [5] is Phosphodiesterase 4 (Homo sapiens, UniProt P27815+Q08499+Q07343+Q08493). Conditions: Oryctolagus cuniculus; Kidney.
The test system of assay [6] is Canis familiaris. In words: Inotropic change in blood pressure (systolic/diastolic mmHg) in anesthetized dog; -6/-22. In kind it is functional, organism-based. The following applies: Canis lupus familiaris; Artery. The procedure, abridged:
as §1

The test system of assay [7] is Canis familiaris. In words: Inotropic change in blood pressure (systolic/diastolic mmHg) in anesthetized dog; -8/-25. Type of assay: functional, organism-based. Conditions: Canis lupus familiaris; Artery. The procedure, abridged: as §1
Assay [8] deals with Canis familiaris. In words: Inotropic change in blood pressure (systolic/diastolic mmHg) in anesthetized dog; 0/-6. In kind it is functional, Canis lupus familiaris, Artery. The procedure, abridged:
as §1

The test system of assay [9] is Canis familiaris. In words: Inotropic change in blood pressure (systolic/diastolic mmHg) in anesthetized dog; 2/-5. In kind it is functional, organism-based. The following applies: Canis lupus familiaris; Artery. The procedure, abridged:
as §1

Assay [10] concerns Canis familiaris. In words: Inotropic change in blood pressure (systolic/diastolic mmHg) in anesthetized dog; 6/-19. In kind it is functional, organism-based. The following applies: Canis lupus familiaris; Artery. In a few lines:
as §1

Calls of active or inactive are those of the source. The calls are words filed in the database; no cut-off is given here.

Consider `CCN(CC)c1ncnc2c1nc(SCc1ccccc1)n2[C@@H]1O[C@@H]2COP(=O)(O)O[C@H]2[C@H]1O`, for which, in [1], the Change entry is “inactive”. Moreover, the Change in assay [2] is on record as 5 beats/min; in assay [3], 45%. Further, the I50 in assay [4] came out at 3.6 µM. Besides, the Hydrolysis in assay [5] is less than 0.05.
Turning to `CCNc1ncnc2c1nc(SCc1ccccc1)n2[C@@H]1O[C@@H]2COP(=O)(O)O[C@H]2[C@H]1O`, the Change result in [6] is “inactive”. Also, the Change in assay [2] is recorded as 10 beats/min; in [3], 80%. Besides, the I50 in assay [4] stood at 2.5 µM. The Hydrolysis in [5] is less than 0.05.
As to `CN(C)c1ncnc2c1nc(SCc1ccccc1)n2[C@@H]1O[C@@H]2COP(=O)(O)O[C@H]2[C@H]1O`, the Change entry in assay [7] is “inactive”. Besides, the figures for the Change in [2] and in assay [3] were 15 beats/min and 61%, respectively. Besides, in [5], the Hydrolysis was less than 0.05.
With `CNc1ncnc2c1nc(SCc1ccccc1)n2[C@@H]1O[C@@H]2COP(=O)(O)O[C@H]2[C@H]1O`, the Change in [8] came to 0%; in assay [2], 0 beats/min; in assay [3], 71%. This compound had an I50 in assay [4] of 120 µM. Besides, the Hydrolysis in assay [5] is less than 0.05.
`CCCCNc1ncnc2c1nc(SCc1ccccc1)n2[C@@H]1O[C@@H]2COP(=O)(O)O[C@H]2[C@H]1O`: the Change worked out at 0 beats/min in assay [2] and 84% in [3]. In assay [9], the Change entry is “inactive”. The I50 in [4] came out at 20 µM. Besides, the Hydrolysis in [5] was less than 0.05.
For `CCCNc1ncnc2c1nc(SCc1ccccc1)n2[C@@H]1O[C@@H]2COP(=O)(O)O[C@H]2[C@H]1O`, the Change in assay [2] worked out at 24 beats/min; in assay [3], 127%. In addition, the I50 in [4] worked out at 3.6 µM. Further, the Change entry in [10] was “inactive”. In [5], this compound returned a Hydrolysis of less than 0.05.
Consider `CCCCCCNc1ncnc2c1nc(SCc1ccccc1)n2[C@@H]1O[C@@H]2COP(=O)(O)O[C@H]2[C@H]1O`, for which, in assay [4], the I50 amounted to 30 µM. Also, the Hydrolysis in [5] is less than 0.05.
In [4], `Nc1ncnc2c1nc(SCc1cccc([N+](=O)[O-])c1)n2[C@@H]1O[C@@H]2COP(=O)(O)O[C@H]2[C@H]1O` displayed an I50 of 25 µM. In assay [5], this compound had a Hydrolysis of less than 0.05.
In assay [4], `Nc1ncnc2c1nc(SCc1ccc(Cl)cc1)n2[C@@H]1O[C@@H]2COP(=O)(O)O[C@H]2[C@H]1O` yielded an I50 of 11 µM. This compound also gave a Hydrolysis in [5] of less than 0.05.
On the same counts, the results for `Nc1ncnc2c1nc(S)n2[C@@H]1O[C@@H]2COP(=O)(O)O[C@H]2[C@H]1O` are 20 µM and less than 0.05.
Consider `Nc1ncnc2c1nc(Sc1ccccc1)n2[C@@H]1O[C@@H]2COP(=O)(O)O[C@H]2[C@H]1O`, for which the I50 in assay [4] came out at 57 µM. Moreover, the Hydrolysis in assay [5] was less than 0.05.
On the same counts, the results for `CCSc1nc2c(N)ncnc2n1[C@@H]1O[C@@H]2COP(=O)(O)O[C@H]2[C@H]1O` are 33 µM and less than 0.05.

Values taken from ChEMBL document CHEMBL1121590, “Synthesis and enzymatic and inotropic activity of some new 8-substituted and 6,8-disubstituted derivatives of adenosine cyclic 3',5'-monophosphate” (J Med Chem, 1980).
